ChEMBL document CHEMBL2396604, “Synthesis and structure activity relationship of tetrahydroisoquinoline-based potentiators of GluN2C and GluN2D containing N-methyl-D-aspartate receptors” (J Med Chem, 2013)

Tests used:
[1] = target: Kappa-type opioid receptor (Homo sapiens, UniProt P41145); test: Inhibition of kappa opioid receptor (unknown origin) by psychoactive drug screening programme assay
[2] = target: Sigma non-opioid intracellular receptor 1 (Homo sapiens) (UniProt Q99720); test: Inhibition of sigma1 receptor (unknown origin) at 5 uM by psychoactive drug screening programme assay
[3] = target: Histamine H3 receptor (Homo sapiens) (UniProt Q9Y5N1); test: Inhibition of H3 histamine receptor (unknown origin) at 5 uM by psychoactive drug screening programme assay
Chain of Histamine H3 receptor (Homo sapiens) (Q9Y5N1 whole entry): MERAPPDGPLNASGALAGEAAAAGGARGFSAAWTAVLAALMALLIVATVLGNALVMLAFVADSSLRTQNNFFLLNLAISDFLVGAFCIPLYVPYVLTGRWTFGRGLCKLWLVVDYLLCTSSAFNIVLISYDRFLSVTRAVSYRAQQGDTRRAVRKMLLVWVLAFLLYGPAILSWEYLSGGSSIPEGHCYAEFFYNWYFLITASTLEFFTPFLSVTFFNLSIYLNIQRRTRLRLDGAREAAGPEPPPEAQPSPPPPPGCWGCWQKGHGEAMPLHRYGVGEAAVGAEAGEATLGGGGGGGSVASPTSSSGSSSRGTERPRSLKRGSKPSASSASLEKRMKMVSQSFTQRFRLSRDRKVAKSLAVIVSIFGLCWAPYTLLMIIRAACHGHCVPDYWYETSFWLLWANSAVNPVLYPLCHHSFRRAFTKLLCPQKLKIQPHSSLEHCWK
In short: (§1)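 Radioligand binding screen run by PDSP. Displacement of ligand binding was measured with test compound at 5 µM, n=4 per target.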

[4] = target: Histamine H1 receptor (Homo sapiens) (UniProt P35367); test: Inhibition of H1 histamine receptor (unknown origin) at 5 uM by psychoactive drug screening programme assay; in short: as §1
Chain of Histamine H1 receptor (Homo sapiens) (P35367 whole entry): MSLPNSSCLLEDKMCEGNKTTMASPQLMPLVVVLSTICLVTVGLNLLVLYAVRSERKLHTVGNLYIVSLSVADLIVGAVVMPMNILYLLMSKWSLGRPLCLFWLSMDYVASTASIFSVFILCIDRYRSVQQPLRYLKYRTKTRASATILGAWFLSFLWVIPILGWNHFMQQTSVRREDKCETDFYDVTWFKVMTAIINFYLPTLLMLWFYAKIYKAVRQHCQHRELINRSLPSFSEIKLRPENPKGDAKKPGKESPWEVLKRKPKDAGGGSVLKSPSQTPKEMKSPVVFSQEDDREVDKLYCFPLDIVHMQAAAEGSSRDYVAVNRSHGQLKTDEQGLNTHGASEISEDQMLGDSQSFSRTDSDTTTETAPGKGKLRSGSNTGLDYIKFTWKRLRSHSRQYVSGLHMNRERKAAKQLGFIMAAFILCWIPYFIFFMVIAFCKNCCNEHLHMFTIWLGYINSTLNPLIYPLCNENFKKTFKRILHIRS

[5] = target: Histamine H2 receptor (Homo sapiens) (UniProt P25021); test: Inhibition of H2 histamine receptor (unknown origin) at 5 uM by psychoactive drug screening programme assay; in short: as §1
Chain of Histamine H2 receptor (Homo sapiens) (P25021 whole entry): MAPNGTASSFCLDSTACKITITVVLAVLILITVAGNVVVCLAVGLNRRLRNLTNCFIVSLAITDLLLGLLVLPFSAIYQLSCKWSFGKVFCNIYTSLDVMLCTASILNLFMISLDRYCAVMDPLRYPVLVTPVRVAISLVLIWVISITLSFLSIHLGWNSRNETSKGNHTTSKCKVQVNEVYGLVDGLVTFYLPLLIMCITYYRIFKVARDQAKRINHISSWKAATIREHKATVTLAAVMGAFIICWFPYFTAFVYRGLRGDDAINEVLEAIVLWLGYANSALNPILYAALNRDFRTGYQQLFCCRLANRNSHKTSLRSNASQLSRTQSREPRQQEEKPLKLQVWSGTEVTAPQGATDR

[6] = target: Mu-type opioid receptor (Homo sapiens) (UniProt P35372); test: Inhibition of mu opioid receptor (unknown origin) at 5 uM by psychoactive drug screening programme assay; in short: as §1
Chain of Mu-type opioid receptor (Homo sapiens) (P35372 whole entry): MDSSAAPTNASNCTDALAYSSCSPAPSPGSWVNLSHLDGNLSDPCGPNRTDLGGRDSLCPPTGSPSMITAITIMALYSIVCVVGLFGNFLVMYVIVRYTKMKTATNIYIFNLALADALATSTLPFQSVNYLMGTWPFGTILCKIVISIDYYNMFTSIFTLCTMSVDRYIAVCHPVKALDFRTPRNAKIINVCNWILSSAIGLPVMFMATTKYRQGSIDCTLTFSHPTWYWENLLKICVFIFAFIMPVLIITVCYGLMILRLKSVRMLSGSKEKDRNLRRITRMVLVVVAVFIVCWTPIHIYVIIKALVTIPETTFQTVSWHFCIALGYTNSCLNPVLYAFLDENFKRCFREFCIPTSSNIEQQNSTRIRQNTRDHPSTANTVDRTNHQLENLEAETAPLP

[7] = target: D(4) dopamine receptor (Homo sapiens) (UniProt P21917); test: Inhibition of dopamine D4 receptor (unknown origin) at 5 uM by psychoactive drug screening programme assay; in short: as §1
[8] = target: Beta-3 adrenergic receptor (Homo sapiens) (UniProt P13945); test: Inhibition of adrenergic beta3 receptor (unknown origin) at 5 uM by psychoactive drug screening programme assay; in short: as §1
[9] = target: Beta-2 adrenergic receptor (Homo sapiens) (UniProt P07550); test: Inhibition of adrenergic beta2 receptor (unknown origin) at 5 uM by psychoactive drug screening programme assay; in short: as §1
Chain of Beta-2 adrenergic receptor (Homo sapiens) (P07550 whole entry, looked up): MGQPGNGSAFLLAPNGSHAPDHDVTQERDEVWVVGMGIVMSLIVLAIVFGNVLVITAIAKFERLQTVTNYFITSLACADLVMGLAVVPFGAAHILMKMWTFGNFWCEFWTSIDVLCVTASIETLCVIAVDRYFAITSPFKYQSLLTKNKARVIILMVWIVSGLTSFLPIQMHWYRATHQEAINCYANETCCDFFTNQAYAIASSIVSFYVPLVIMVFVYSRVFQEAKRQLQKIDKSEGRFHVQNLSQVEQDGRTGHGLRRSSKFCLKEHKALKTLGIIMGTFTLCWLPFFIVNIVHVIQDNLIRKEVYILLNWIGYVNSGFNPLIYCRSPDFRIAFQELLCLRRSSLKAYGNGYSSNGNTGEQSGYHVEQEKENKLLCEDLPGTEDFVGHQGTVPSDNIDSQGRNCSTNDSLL

[10] = target: Alpha-2C adrenergic receptor (Homo sapiens) (UniProt P18825); test: Inhibition of adrenergic alpha2C receptor (unknown origin) at 5 uM by psychoactive drug screening programme assay; in short: as §1
[11] = target: Alpha-2B adrenergic receptor (Homo sapiens) (UniProt P18089); test: Inhibition of adrenergic alpha2B receptor (unknown origin) at 5 uM by psychoactive drug screening programme assay; in short: as §1
Chain of Alpha-2B adrenergic receptor (Homo sapiens) (P18089 whole entry): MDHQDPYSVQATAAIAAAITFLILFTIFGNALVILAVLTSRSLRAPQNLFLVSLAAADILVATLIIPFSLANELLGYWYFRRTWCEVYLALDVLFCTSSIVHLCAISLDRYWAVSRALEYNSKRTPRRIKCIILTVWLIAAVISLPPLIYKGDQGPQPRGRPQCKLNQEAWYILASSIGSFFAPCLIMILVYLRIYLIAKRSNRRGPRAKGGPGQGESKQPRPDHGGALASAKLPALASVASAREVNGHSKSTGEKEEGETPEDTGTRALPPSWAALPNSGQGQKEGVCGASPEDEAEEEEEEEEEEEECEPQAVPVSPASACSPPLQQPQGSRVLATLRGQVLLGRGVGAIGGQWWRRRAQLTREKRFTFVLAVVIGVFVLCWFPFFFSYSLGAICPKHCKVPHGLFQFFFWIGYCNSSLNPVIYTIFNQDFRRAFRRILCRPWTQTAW

[12] = target: Alpha-1B adrenergic receptor (Homo sapiens) (UniProt P35368); test: Inhibition of adrenergic alpha1B receptor (unknown origin) at 5 uM by psychoactive drug screening programme assay; in short: as §1
Chain of Alpha-1B adrenergic receptor (Homo sapiens) (P35368 whole entry): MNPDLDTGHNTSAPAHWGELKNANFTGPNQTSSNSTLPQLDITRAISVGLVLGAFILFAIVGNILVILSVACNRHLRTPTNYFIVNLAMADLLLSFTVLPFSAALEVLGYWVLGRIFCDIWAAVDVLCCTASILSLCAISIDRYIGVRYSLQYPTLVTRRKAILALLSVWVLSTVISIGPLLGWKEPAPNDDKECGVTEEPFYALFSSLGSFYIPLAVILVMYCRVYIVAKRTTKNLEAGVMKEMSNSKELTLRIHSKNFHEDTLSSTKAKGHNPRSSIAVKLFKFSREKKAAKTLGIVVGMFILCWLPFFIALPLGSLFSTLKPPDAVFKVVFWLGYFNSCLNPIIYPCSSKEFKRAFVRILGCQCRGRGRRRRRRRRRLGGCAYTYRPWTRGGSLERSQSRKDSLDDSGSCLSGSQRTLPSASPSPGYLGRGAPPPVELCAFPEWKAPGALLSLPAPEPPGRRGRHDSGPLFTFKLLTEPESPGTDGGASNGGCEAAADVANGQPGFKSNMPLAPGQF

[13] = target: 5-hydroxytryptamine receptor 6 (Homo sapiens) (UniProt P50406); test: Inhibition of serotonin 5-HT6 receptor (unknown origin) at 5 uM by psychoactive drug screening programme assay
Chain of 5-hydroxytryptamine receptor 6 (Homo sapiens) (P50406 whole entry): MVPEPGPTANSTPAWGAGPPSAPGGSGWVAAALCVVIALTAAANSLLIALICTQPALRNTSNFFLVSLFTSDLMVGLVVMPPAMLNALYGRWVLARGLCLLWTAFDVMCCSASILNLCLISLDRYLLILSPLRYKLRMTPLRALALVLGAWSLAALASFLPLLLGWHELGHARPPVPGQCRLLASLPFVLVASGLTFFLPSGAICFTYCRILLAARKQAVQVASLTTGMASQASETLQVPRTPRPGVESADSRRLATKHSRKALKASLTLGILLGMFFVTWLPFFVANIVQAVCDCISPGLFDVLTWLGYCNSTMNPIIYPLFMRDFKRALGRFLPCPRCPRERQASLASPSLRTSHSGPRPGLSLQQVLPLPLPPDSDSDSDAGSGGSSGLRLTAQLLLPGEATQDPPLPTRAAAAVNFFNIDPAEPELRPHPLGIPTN

[14] = target: 5-hydroxytryptamine receptor 3A (Homo sapiens) (UniProt P46098); test: Inhibition of serotonin 5-HT3 receptor (unknown origin) at 5 uM by psychoactive drug screening programme assay
Chain of 5-hydroxytryptamine receptor 3A (Homo sapiens) (P46098 whole entry): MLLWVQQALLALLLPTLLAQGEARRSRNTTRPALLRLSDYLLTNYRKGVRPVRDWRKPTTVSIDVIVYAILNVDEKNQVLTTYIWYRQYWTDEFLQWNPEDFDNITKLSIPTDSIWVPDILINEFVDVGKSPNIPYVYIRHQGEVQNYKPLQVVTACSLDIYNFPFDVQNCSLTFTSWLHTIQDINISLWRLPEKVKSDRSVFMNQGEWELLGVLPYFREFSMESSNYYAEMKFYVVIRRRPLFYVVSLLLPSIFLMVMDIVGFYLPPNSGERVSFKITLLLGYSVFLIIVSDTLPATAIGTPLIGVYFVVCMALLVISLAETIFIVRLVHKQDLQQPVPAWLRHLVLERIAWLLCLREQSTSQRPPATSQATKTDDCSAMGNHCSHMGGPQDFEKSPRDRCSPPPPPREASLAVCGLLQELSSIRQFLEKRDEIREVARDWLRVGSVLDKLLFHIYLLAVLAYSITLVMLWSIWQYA

[15] = target: 5-hydroxytryptamine receptor 2A (Homo sapiens) (UniProt P28223); test: Inhibition of serotonin 5-HT2A receptor (unknown origin) at 5 uM by psychoactive drug screening programme assay; in short: as §1
[16] = target: 5-hydroxytryptamine receptor 1B (Homo sapiens) (UniProt P28222); test: Inhibition of serotonin 5-HT1B receptor (unknown origin) at 5 uM by psychoactive drug screening programme assay; in short: as §1
Chain of 5-hydroxytryptamine receptor 1B (Homo sapiens) (P28222 whole entry): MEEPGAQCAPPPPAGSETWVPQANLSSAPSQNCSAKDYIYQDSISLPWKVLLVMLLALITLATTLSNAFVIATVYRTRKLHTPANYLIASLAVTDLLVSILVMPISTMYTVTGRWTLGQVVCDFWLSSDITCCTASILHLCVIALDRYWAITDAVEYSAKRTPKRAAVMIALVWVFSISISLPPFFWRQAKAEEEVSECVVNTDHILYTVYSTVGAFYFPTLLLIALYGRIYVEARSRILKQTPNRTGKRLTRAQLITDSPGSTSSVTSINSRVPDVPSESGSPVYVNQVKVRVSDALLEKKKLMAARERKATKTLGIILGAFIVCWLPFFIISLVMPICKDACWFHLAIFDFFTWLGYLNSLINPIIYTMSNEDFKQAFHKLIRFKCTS

[17] = target: 5-hydroxytryptamine receptor 1A (Homo sapiens) (UniProt P08908); test: Inhibition of serotonin 5-HT1A receptor (unknown origin) at 5 uM by psychoactive drug screening programme assay; in short: as §1
[18] = target: P2X purinoceptor 2 (Rattus norvegicus) (UniProt P49653); test: Activity at rat recombinant purinergic P2X2 receptor expressed in Xenopus oocytes assessed as effect on ATP-induced activation at 3 uM by two-electrode voltage clamp technique relative to control; assay type: cell-based; conditions: Oocyte
In short: (§2)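 Two-electrode voltage clamp of Xenopus oocytes injected with 1–5 ng cRNA and kept in Barth's solution at 15°C for 2–5 days. Oocytes were perfused with 90 mM NaCl, 1.0 KCl, 0.5 BaCl2, 0.005 EDTA, 10 HEPES, pH 7.4, 23°C, and held at -40 mV. Compound was co-applied at 3 µM with agonist from 20 mM DMSO stocks, final DMSO 0.05–0.5%.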

[19] = test system: Oocyte; test: Activity at mouse recombinant alpha1beta1gammadelta nAChR expressed in Xenopus oocytes assessed as effect on acetylcholine-induced activation at 3 uM by two-electrode voltage clamp technique relative to control; assay type: cell-based; in short: as §2
[20] = target: Gamma-aminobutyric acid receptor subunit rho-1 (Homo sapiens) (UniProt P24046); test: Activity at human recombinant GABA(C) receptor expressed in Xenopus oocytes assessed as effect on GABA-induced activation at 3 uM by two-electrode voltage clamp technique relative to control; assay type: cell-based; conditions: Oocyte; in short: as §2
[21] = target: 5-hydroxytryptamine receptor 3A (Rattus norvegicus) (UniProt P35563); test: Activity at rat recombinant serotonin 5-HT3A receptor expressed in Xenopus oocytes assessed as effect on serotonin-induced activation at 3 uM by two-electrode voltage clamp technique relative to control; assay type: cell-based; conditions: Oocyte; in short: as §2
[22] = target: Glutamate receptor 3 (Rattus norvegicus) (UniProt P19492); test: Activity at rat recombinant GluA3 receptor expressed in Xenopus oocytes assessed as effect on glutamate-induced response at 3 uM by two-electrode voltage clamp technique relative to control; assay type: cell-based; conditions: Oocyte; in short: as §2
[23] = target: Glutamate receptor 2 (Rattus norvegicus) (UniProt P19491); test: Activity at rat recombinant GluA2 receptor expressed in Xenopus oocytes assessed as effect on glutamate-induced response at 3 uM by two-electrode voltage clamp technique relative to control; assay type: cell-based; conditions: Oocyte; in short: as §2
[24] = target: Glutamate NMDA receptor; Grin1/Grin2c (Rattus norvegicus) (UniProt P35439+Q00961); test: Activity at rat recombinant GluN1/GluN2C receptor expressed in Xenopus oocytes assessesed as effect of glycine/glutamate-induced response at 3 uM by two-electrode voltage clamp technique relative to control; assay type: cell-based; conditions: Oocyte; in short: as §2
[25] = target: Glutamate NMDA receptor; Grin1/Grin2b (Rattus norvegicus) (UniProt P35439+Q00960); test: Activity at rat recombinant GluN1/GluN2B receptor expressed in Xenopus oocytes assessed as effect of glycine/glutamate-induced response at 3 uM by two-electrode voltage clamp technique relative to control; assay type: cell-based; conditions: Oocyte; in short: as §2
[26] = target: Glutamate NMDA receptor; Grin1/Grin2a (Rattus norvegicus) (UniProt P35439+Q00959); test: Activity at rat recombinant GluN1/GluN2A receptor expressed in Xenopus oocytes assessesed as effect of glycine/glutamate-induced response at 3 uM by two-electrode voltage clamp technique relative to control; assay type: cell-based; conditions: Oocyte; in short: as §2
[27] = target: Ionotropic glutamate receptor NMDA 1/2D (Rattus norvegicus, UniProt P35439+Q62645); test: Activity at rat recombinant GluN1/GluN2D receptor assessed as potentiation of glycine/glutamate-induced activation by two-electrode voltage clamp technique; assay type: protein-complex assay
[28] = target: Glutamate NMDA receptor; Grin1/Grin2c (Rattus norvegicus, UniProt P35439+Q00961); test: Activity at rat recombinant GluN1/GluN2C receptor assessed as potentiation of glycine/glutamate-induced activation by two-electrode voltage clamp technique; assay type: protein-complex assay
[29] = target: Neuronal acetylcholine receptor; alpha4/beta2 (Homo sapiens) (UniProt P17787+P43681); test: Activity at human recombinant alpha4beta2 nAChR expressed in Xenopus oocytes assessed as effect on acetylcholine-induced activation at 3 uM by two-electrode voltage clamp technique relative to control; assay type: cell-based; conditions: Oocyte; in short: as §2

Chain of Kappa-type opioid receptor (P41145 whole entry): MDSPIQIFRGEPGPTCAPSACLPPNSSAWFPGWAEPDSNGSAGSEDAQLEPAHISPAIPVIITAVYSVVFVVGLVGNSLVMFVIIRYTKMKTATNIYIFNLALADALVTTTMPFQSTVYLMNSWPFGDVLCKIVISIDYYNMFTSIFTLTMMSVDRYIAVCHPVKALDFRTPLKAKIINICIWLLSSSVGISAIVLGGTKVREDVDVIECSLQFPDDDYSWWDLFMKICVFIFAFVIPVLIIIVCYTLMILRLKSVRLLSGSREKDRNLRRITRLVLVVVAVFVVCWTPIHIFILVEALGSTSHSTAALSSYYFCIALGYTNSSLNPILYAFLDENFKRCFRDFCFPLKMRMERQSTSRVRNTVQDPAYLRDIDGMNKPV

## COc1ccc(OCC2c3ccc(OCc4ccccc4)cc3CCN2C(=O)c2cccc(Br)c2)cc1 (centres undefined)
[1]
  Ki: > 5000 nM
[2]
  inhibition: < 50%
[3]
  inhibition: < 50%
[4]
  inhibition: < 50%
[5]
  inhibition: < 50%
[6]
  inhibition: < 50%
[7]
  inhibition: < 50%
[8]
  inhibition: < 50%
[9]
  inhibition: < 50%
[10]
  inhibition: < 50%
[11]
  inhibition: < 50%
[12]
  inhibition: < 50%
[13]
  inhibition: < 50%
[14]
  inhibition: < 50%
[15]
  inhibition: < 50%
[16]
  inhibition: < 50%
[17]
  inhibition: < 50%
[18]
  Activity: 94%
[19]
  Activity: 105%
[20]
  Activity: 99%
[21]
  Activity: 93%
[22]
  Activity: 99%
[23]
  Activity: 97%
[24]
  Activity: 247%
[25]
  Activity: 102%
[26]
  Activity: 105%
[27]
  EC50: 300 nM
[28]
  EC50: 300 nM
[29]
  Activity: 91%
